{"data": "Results collected from several papers", "ACHE": "Acetylcholinesterase (ACHE, Homo sapiens, UniProt P22303)", "FABP4": "Fatty acid-binding protein, adipocyte (FABP4, Homo sapiens, UniProt P15090)", "Sialidase-2": "Sialidase-2 (Homo sapiens, UniProt Q9Y3R4)", "DPP4": "Dipeptidyl peptidase 4 (DPP4, Homo sapiens, UniProt P27487)", "note": "Protocols differ between the studies behind these lines. pIC50: −log10 of the molar value."}
{"SMILES": "COc1ccccc1C=Nc1ccc(SCc2cc(=O)c(O)co2)cc1", "target": "ACHE", "test": "enzyme activity, inhibitor, Ellman", "pIC50": 5.21}
{"SMILES": "CCOC(=O)c1ccc(OC(=O)CCCCCN=C(N)N)cc1", "target": "Kallikrein-13 (Homo sapiens, UniProt Q9UKR3)", "test": "enzyme activity, inhibitor", "pIC50": 4.91}
{"SMILES": "CC(=O)c1c(C)c2cnc(Nc3ccc(C4CCN(CCS(C)(=O)=O)CC4)cn3)nc2n(C2CCCC2)c1=O", "target": "Cytochrome P450 2C9 (CYP2C9, Homo sapiens, UniProt P11712)", "test": "enzyme activity, inhibitor", "test system": "human, liver microsomes", "pIC50": "< 5.00"}
{"SMILES": "Cc1cccc(C=Nc2ccc(SCc3cc(=O)c(O)co3)cc2)c1", "target": "ACHE", "test": "enzyme activity, inhibitor, Ellman", "pIC50": 5.25}
{"SMILES": "COC(=O)[C@@H](NC(=O)COc1c(NC(C)=O)cc(-c2nc3ccccc3s2)cc1OC)C(C)C", "target": "ACHE", "test": "enzyme activity, inhibitor, Ellman", "pIC50": "< 3.58"}
{"SMILES": "O=C(O)C(F)(F)C(F)(F)C(F)(F)C(F)(F)C(F)(F)C(F)(F)C(F)(F)C(F)(F)C(F)(F)C(F)(F)F", "target": "FABP4", "test": "ligand displacement, fluorescence", "setting": "pH 7.5", "pIC50": 5.53}
{"SMILES": "COc1cc(-c2nc3ccccc3s2)cc(NC(C)=O)c1OCC(=O)N[C@@H](CC(C)C)C(=O)O", "target": "ACHE", "test": "enzyme activity, inhibitor, Ellman", "pIC50": "< 3.58"}
{"SMILES": "COc1ccc(C=Nc2ccc(SCc3cc(=O)c(O)co3)cc2)cc1", "target": "ACHE", "test": "enzyme activity, inhibitor, Ellman", "pIC50": 4.69}
{"SMILES": "NS(=O)(=O)C(F)(F)C(F)(F)C(F)(F)C(F)(F)C(F)(F)C(F)(F)C(F)(F)C(F)(F)F", "target": "FABP4", "test": "ligand displacement, fluorescence", "setting": "pH 7.5", "pIC50": 4.77}
{"SMILES": "CC(C)C[C@H](NC(=O)[C@H](CO)NC(=O)[C@@H](NC(=O)[C@@H]1CCCN1C(=O)[C@@H](N)CCCCN)C(C)C)C(=O)N[C@@H](CO)C(=O)N[C@@H](Cc1ccc(O)cc1)C(=O)N[C@@H](CCCNC(=N)N)C(=O)NCC(=O)NCC(=O)N[C@H](CC(C)C)C(=O)NCC(=O)N[C@H](C)C(=O)N[C@H](CO)C(=O)N[C@H](Cc1c[nH]c2ccccc12)C(=O)N[C@H](Cc1c[nH]cn1)C(=O)N[C@H](CCCNC(=N)N)C(=O)N[C@@H](Cc1ccc2ccccc2c1)C(=O)N[C@@H](CCCNC(=N)N)C(=O)N[C@@H](CCCNC(=N)N)C(N)=O", "target": "C-X-C chemokine receptor type 4 (CXCR4, Homo sapiens, UniProt P61073)", "test": "ligand displacement in cells, fluorescence", "pIC50": 6.12}
{"SMILES": "COC(=O)[C@H](C)NC(=O)COc1c(NC(C)=O)cc(-c2nc3ccccc3s2)cc1OC", "target": "ACHE", "test": "enzyme activity, inhibitor, Ellman", "pIC50": "< 3.55"}
{"SMILES": "Cn1cc2cc(C(F)(F)c3nnc4ccc(-c5cnn(C6CC6)c5)nn34)c(F)cc2n1", "target": "Proto-oncogene tyrosine-protein kinase Src (SRC, Homo sapiens, UniProt P12931)", "test": "enzyme activity, inhibitor, ADP detection", "pIC50": "< 6.00"}
{"SMILES": "O=C(O)C1=C[C@H](O)[C@@H](n2cc(-c3ccc(-c4ccccc4)cc3)nn2)[C@H]([C@H](O)[C@H](O)CO)O1", "target": "Sialidase-2", "test": "enzyme activity, inhibitor", "pIC50": 3.57}
{"SMILES": "COc1ccc(CCCCC(=O)C(F)(F)C(F)(F)F)cc1", "target": "Phospholipase A2 group V (PLA2G5, Homo sapiens, UniProt P39877)", "test": "enzyme activity, inhibitor", "pIC50": 4.35}
{"SMILES": "NC(=O)CC[C@H](NC(=O)[C@@H]1CCCN1C(=O)[C@H](CCC(N)=O)NC(=O)[C@@H]1CCCN1C(=O)[C@@H](N)Cc1ccc(O)cc1)C(=O)O", "target": "DPP4", "test": "enzyme activity, inhibitor, absorbance", "setting": "pH 8", "pIC50": 4.62}
{"SMILES": "CCCCNC(=O)N[C@H]1[C@H]([C@H](O)[C@H](O)CO)OC(C(=O)O)=C[C@@H]1O", "target": "Sialidase-2", "test": "enzyme activity, inhibitor", "pIC50": 3.42}
{"SMILES": "O=c1cc(CSc2ccc(N=Cc3ccccc3)cc2)occ1O", "target": "ACHE", "test": "enzyme activity, inhibitor, Ellman", "pIC50": 5.08}
{"SMILES": "O=C(O)C(F)(F)C(F)(F)C(F)(F)C(F)(F)C(F)(F)C(F)(F)C(F)(F)C(F)(F)C(F)(F)F", "target": "FABP4", "test": "ligand displacement, fluorescence", "setting": "pH 7.5", "pIC50": 5.45}
{"SMILES": "CC(C)CNC(=O)N[C@H]1[C@H]([C@H](O)[C@H](O)CO)OC(C(=O)O)=C[C@@H]1O", "target": "Sialidase-2", "test": "enzyme activity, inhibitor", "pIC50": 4.52}
{"SMILES": "COc1cccc(C=Nc2ccc(SCc3cc(=O)c(O)co3)cc2)c1", "target": "ACHE", "test": "enzyme activity, inhibitor, Ellman", "pIC50": 4.70}
{"SMILES": "CCCCCc1cn([C@H]2[C@H]([C@H](O)[C@H](O)CO)OC(C(=O)O)=C[C@@H]2O)nn1", "target": "Sialidase-2", "test": "enzyme activity, inhibitor", "pIC50": "< 3.30"}
{"SMILES": "C1CO1.C=O.CC(C)(C)CC(C)(C)c1ccc(O)cc1", "target": "Mitogen-activated protein kinase 3 (MAPK3, Homo sapiens, UniProt P27361)", "test": "enzyme activity, inhibitor, ADP detection", "pIC50": 4.04}
{"SMILES": "O=C(O)C1=C[C@H](O)[C@@H](NCc2ccc(-c3ccccc3)cc2)[C@H]([C@H](O)[C@H](O)CO)O1", "target": "Sialidase-2", "test": "enzyme activity, inhibitor", "pIC50": 3.64}
{"SMILES": "CCc1ccc(C=Nc2ccc(SCc3cc(=O)c(O)co3)cc2)cc1", "target": "ACHE", "test": "enzyme activity, inhibitor, Ellman", "pIC50": 5.07}
{"SMILES": "CCCCCC(=O)N(C)[C@H]1[C@H]([C@H](O)[C@H](O)CO)OC(C(=O)O)=C[C@@H]1O", "target": "Sialidase-2", "test": "enzyme activity, inhibitor", "pIC50": 3.85}
{"SMILES": "O=c1cc(CSc2ccc(N=Cc3ccccc3Cl)cc2)occ1O", "target": "ACHE", "test": "enzyme activity, inhibitor, Ellman", "pIC50": 5.63}
{"SMILES": "CC(C)(C)NC(=O)N[C@H]1[C@H]([C@H](O)[C@H](O)CO)OC(C(=O)O)=C[C@@H]1O", "target": "Sialidase-2", "test": "enzyme activity, inhibitor", "pIC50": "< 3.30"}
{"SMILES": "O=c1cc(CSc2ccc(N=Cc3ccc(F)cc3)cc2)occ1O", "target": "ACHE", "test": "enzyme activity, inhibitor, Ellman", "pIC50": 5.84}
{"SMILES": "CC(C)CCC(=O)N[C@H]1[C@H]([C@H](O)[C@H](O)CO)OC(C(=O)O)=C[C@@H]1O", "target": "Sialidase-2", "test": "enzyme activity, inhibitor", "pIC50": 5.00}
{"SMILES": "C=CCc1ccc(O)c(-c2cc(CC=C)ccc2O)c1", "target": "DPP4", "test": "enzyme activity, inhibitor, fluorescence", "pIC50": "< 4.00"}
